Converted amounts (≈) assume the structure as drawn.
Key:
UGT [1] = biological target: T1, UGT (Homo sapiens, UniProt O60656+O75310+O75795+P06133+P0DTE4+P0DTE5+P16662+P19224+P22309+P22310+P35503+P35504+P36537+P54855+Q6UWM9+Q9BY64+Q9HAW7+Q9HAW8+Q9HAW9); assay: Microsomal stability in human liver microsomes assessed as UGT-mediated metabolism by measuring compound remaining at 5 uM and measured for 15 mins in presence of UDPGA by UPLC-MS/MS analysis (reference value: 100%); type: ADME; conditions: read-out: Stability
Summary of the method: (§1)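 Compound at 5 µM with 0.5 mg/mL liver microsomes in PBS. Phase I was started with 1 mM NADPH; phase II used 2 mM UDPGA. Diclofenac served as reference. Samples taken at 0, 15, 30 and 60 min were quenched in ice-cold acetonitrile, centrifuged at 4°C and analysed by LC-MS. Mean of at least two replicates ± SD.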

[2] = system: Mycobacterium tuberculosis; assay: Antimycobacterial activity against Mycobacterium tuberculosis H37Ra lux incubated for 7 days by luminometric assay; type: functional, organism-based; conditions: 168 h
Summary of the method: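 Twofold serial dilutions in 7H9/OADC/glycerol, in triplicate, inoculated with a suspension of 10.000 RLU per mL. After 7 days, n-decanal (1% v/v in ethanol) was added and luminescence read. IC50 and MIC (90% growth reduction) were derived from the mean of triplicates.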

[3] = Cytotoxicity against mouse J774A.1 cells assessed as reduction in cell viability incubated for 24 hrs by neutral red uptake assay; type: cell-based, J774.A1
Summary of the method: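 J774A.1 cells in DMEM + 10% iFCS, 37°C, 5% CO2, seeded at 40.000 cells/well and left overnight. Twofold dilutions from 128 µM final; 24 h exposure. Neutral red uptake for 3 h, dye extracted with 1:1 ethanol/acetic acid, OD read at 530 nm (reference 620 nm). CC50 = 50% reduction in uptake; mean of triplicates.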

UGT [4] = assay: Microsomal stability in mouse liver microsomes assessed as UGT-mediated metabolism by measuring compound remaining at 5 uM and measured for 15 mins in presence of UDPGA by UPLC-MS/MS analysis (reference value: 100%); type: ADME; conditions: read-out: Stability; summary of the method: as §1
Pseudomonas aeruginosa = assay: Antibacterial activity against Pseudomonas aeruginosa ATCC 9027 incubated for 24 hrs by resazurin dye based fluorimetric assay; type: functional, organism-based; conditions: ATCC 9027, 24 h
Summary of the method: (§2)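 Resazurin microtiter assay: compounds from 10 mM DMSO stock, twofold serial dilutions from 64 µM final in growth medium, in triplicate. Inoculum from frozen glycerol stocks. Exposure 24 h, or 7 days for Mtb H37Ra (7H9 + 0.5% glycerol + 10% OADC). Then 0.01% resazurin was added and plates were incubated at 37°C until pink. Fluorescence read at ex 550/em 590 nm; mean of triplicates.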

CYP450 [5] = assay: Microsomal stability in mouse liver microsomes assessed as CYP450-mediated metabolism by measuring compound remaining at 5 uM and measured for 60 mins in presence of NADPH by UPLC-MS/MS analysis (reference value: 100%); type: ADME; conditions: read-out: Stability; summary of the method: as §1
[6] = system: Mycobacterium tuberculosis; assay: Antibacterial activity against Mycobacterium tuberculosis H37Ra ATCC 25177 incubated for 7 days by resazurin dye based fluorimetric assay; type: functional, organism-based; conditions: H37Ra ATCC 25177, 168 h; summary of the method: as §2
CYP450 [7] = biological target: T2, CYP450 (Homo sapiens, UniProt P04798+P05177+P05181+P08684+P10632+P10635+P11509+P11712+P13584+P20813+P20815+P20853+P24462+P24903+P33260+P33261+P51589+P78329+P98187+Q02928+Q08477+Q16678+Q16696+Q5TCH4+Q6VVX0+Q7Z449+Q8TAV3+Q96SQ9+Q9HB55); assay: Microsomal stability in human liver microsomes assessed as CYP450-mediated metabolism by measuring compound remaining at 5 uM and measured for 15 mins in presence of NADPH by UPLC-MS/MS analysis (reference value: 100%); type: ADME; conditions: read-out: Stability; summary of the method: as §1
UGT [8] = assay: Microsomal stability in mouse liver microsomes assessed as UGT-mediated metabolism by measuring compound remaining at 5 uM and measured for 30 mins in presence of UDPGA by UPLC-MS/MS analysis (reference value: 100%); type: ADME; conditions: read-out: Stability; summary of the method: as §1
Escherichia coli = assay: Antibacterial activity against Escherichia coli ATCC 8739 incubated for 24 hrs by resazurin dye based fluorimetric assay; type: functional, organism-based; conditions: ATCC 8739, ATCC 8739, 24 h; summary of the method: as §2
CYP450 [9] = assay: Microsomal stability in mouse liver microsomes assessed as CYP450-mediated metabolism by measuring compound remaining at 5 uM and measured for 15 mins in presence of NADPH by UPLC-MS/MS analysis (reference value: 100%); type: ADME; conditions: read-out: Stability; summary of the method: as §1
Mycobacterium marinum = assay: Antimycobacterial activity against Mycobacterium marinum NCTC 2275 by resazurin dye based fluorimetric assay; type: functional, organism-based
Summary of the method: (§3)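 Resazurin microtiter method as for the bacterial panel. Mycobacteria grown in 7H9 with 10% OADC and 0.5% glycerol; for BCG, 0.05% Tween 80 replaced the glycerol. Cultures were sonicated and needle-passed to single cells. Incubation at 37°C, or 32°C for M. marinum. Fluorescence read at ex 550/em 590 nm; mean of triplicates.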

CYP450 [10] = biological target: T2, CYP450; assay: Microsomal stability in human liver microsomes assessed as CYP450-mediated metabolism by measuring compound remaining at 5 uM and measured for 30 mins in presence of NADPH by UPLC-MS/MS analysis (reference value: 100%); type: ADME; conditions: read-out: Stability; summary of the method: as §1
Enterococcus faecium = assay: Antibacterial activity against Enterococcus faecium ATCC 19434 incubated for 24 hrs by resazurin dye based fluorimetric assay; type: functional, organism-based; conditions: ATCC 19434, 24 h; summary of the method: as §2
Staphylococcus aureus = assay: Antibacterial activity against Staphylococcus aureus ATCC 6538 incubated for 24 hrs by resazurin dye based fluorimetric assay; type: functional, organism-based; conditions: ATCC 6538, 24 h; summary of the method: as §2
Klebsiella pneumoniae = assay: Antibacterial activity against Klebsiella pneumoniae ATCC 13883 incubated for 24 hrs by resazurin dye based fluorimetric assay; type: functional, organism-based; conditions: ATCC 13883, 24 h; summary of the method: as §2
UGT [11] = biological target: T1, UGT; assay: Microsomal stability in human liver microsomes assessed as UGT-mediated metabolism by measuring compound remaining at 5 uM and measured for 30 mins in presence of UDPGA by UPLC-MS/MS analysis (reference value: 100%); type: ADME; conditions: read-out: Stability; summary of the method: as §1
[12] = Antimycobacterial activity against Mycobacterium avium subsp. avium ATCC 25291 by resazurin dye based fluorimetric assay; type: functional; summary of the method: as §3
[13] = Selectivity index, ratio of […] for cytotoxicity against mouse J774A.1 cells; type: toxicity, cell-based; conditions: read-out: Selectivity Index
CYP450 [14] = assay: Microsomal stability in mouse liver microsomes assessed as CYP450-mediated metabolism by measuring compound remaining at 5 uM and measured for 30 mins in presence of NADPH by UPLC-MS/MS analysis (reference value: 100%); type: ADME; conditions: read-out: Stability; summary of the method: as §1
Streptococcus pneumoniae = assay: Antibacterial activity against Streptococcus pneumoniae ATCC BAA-334 incubated for 24 hrs by resazurin dye based fluorimetric assay; type: functional, organism-based; conditions: ATCC BAA-334, 24 h; summary of the method: as §2
UGT [15] = biological target: T1, UGT; assay: Microsomal stability in human liver microsomes assessed as UGT-mediated metabolism by measuring compound remaining at 5 uM and measured for 60 mins in presence of UDPGA by UPLC-MS/MS analysis (reference value: 100%); type: ADME; conditions: read-out: Stability; summary of the method: as §1
CYP450 [16] = biological target: T2, CYP450; assay: Microsomal stability in human liver microsomes assessed as CYP450-mediated metabolism by measuring compound remaining at 5 uM and measured for 60 mins in presence of NADPH by UPLC-MS/MS analysis (reference value: 100%); type: ADME; conditions: read-out: Stability; summary of the method: as §1
UGT [17] = assay: Microsomal stability in mouse liver microsomes assessed as UGT-mediated metabolism by measuring compound remaining at 5 uM and measured for 60 mins in presence of UDPGA by UPLC-MS/MS analysis (reference value: 100%); type: ADME; conditions: read-out: Stability; summary of the method: as §1

SMILES | remaining at 0.25 h, 5 µM (UGT [1]) [%] | IC50 [2] [µM] | MIC90 [2] [µM] | CC50 at 24 h [3] [µM] | IC50 (Pseudomonas aeruginosa) [µM] | IC50 [6] [µM] | remaining at 0.25 h, 5 µM (CYP450 [7]) [%] | IC50 (Escherichia coli) [µM] | IC50 (Mycobacterium marinum) [µM] | remaining at 0.5 h, 5 µM (CYP450 [10]) [%] | IC50 (Enterococcus faecium) [µM] | IC50 (Staphylococcus aureus) [µM] | IC50 (Klebsiella pneumoniae) [µM] | remaining at 0.5 h, 5 µM (UGT [11]) [%] | IC50 [12] [µM] | IC50 (Streptococcus pneumoniae) [µM] | remaining at 1 h, 5 µM (UGT [15]) [%] | remaining at 1 h, 5 µM (CYP450 [16]) [%] | further results
O=C1C2=C(C(=O)c3c1cnc1ccc(C(F)(F)F)cc31)C1CCC2C1 (configuration not stated) | 100 | 2.51 | 9.23 (≈ 3.17 µg/mL) | 108 | > 64 | 2 to 4 | 100 | > 64 | 45.5 | 100 | > 64 | > 64 | > 64 | 74 | 8.51 | > 64 | 69 | 100 | remaining at 0.25 h, 5 µM (UGT [4]): 87%; remaining at 1 h, 5 µM (CYP450 [5]): 100%; remaining at 0.5 h, 5 µM (UGT [8]): 81%; remaining at 0.25 h, 5 µM (CYP450 [9]): 100%; selectivity ratio [13]: 11.8; remaining at 0.5 h, 5 µM (CYP450 [14]): 100%; remaining at 1 h, 5 µM (UGT [17]): 78%
CN[C@H](CC(C)C)C(=O)N[C@H]1C(=O)N[C@@H](CC(N)=O)C(=O)N[C@H]2C(=O)N[C@H]3C(=O)N[C@H](C(=O)N[C@H](C(=O)O)c4cc(O)cc(O)c4-c4cc3ccc4O)[C@H](O)c3ccc(c(Cl)c3)Oc3cc2cc(c3O[C@@H]2O[C@H](CO)[C@@H](O)[C@H](O)[C@H]2O[C@H]2C[C@](C)(N)[C@H](O)[C@H](C)O2)Oc2ccc(cc2Cl)[C@H]1O [VANCOMYCIN] |  |  |  |  |  |  |  |  |  |  | > 0.5 |  |  |  |  |  |  |  | 
O=C1C2=C(C(=O)c3c1cnc1ccc(F)cc31)C1CCC2C1 (configuration not stated) | 92 | 6.93 | 57.3 (≈ 16.8 µg/mL) | > 128 | > 64 | 4 to 8 | 100 | > 64 | 5.04 | 100 | > 64 | > 64 | > 64 | 79 | 0.24 | 32 to 64 | 64 | 100 | remaining at 0.25 h, 5 µM (UGT [4]): 96%; remaining at 1 h, 5 µM (CYP450 [5]): 100%; remaining at 0.5 h, 5 µM (UGT [8]): 92%; remaining at 0.25 h, 5 µM (CYP450 [9]): 100%; remaining at 0.5 h, 5 µM (CYP450 [14]): 100%; remaining at 1 h, 5 µM (UGT [17]): 72%
O=C1C2=C(C(=O)c3c1cnc1cc(C(F)(F)F)ccc31)C1CCC2C1 (configuration not stated) | 71 | 3.05 | 7.95 (≈ 2.73 µg/mL) | 122 | > 64 | 2 to 4 | 100 | > 64 | 9 | 100 | > 64 | > 64 | > 64 | 63 | 3.24 | 32 to 64 | 63 | 100 | remaining at 0.25 h, 5 µM (UGT [4]): 62%; remaining at 1 h, 5 µM (CYP450 [5]): 100%; remaining at 0.5 h, 5 µM (UGT [8]): 70%; remaining at 0.25 h, 5 µM (CYP450 [9]): 100%; selectivity ratio [13]: 15.4; remaining at 0.5 h, 5 µM (CYP450 [14]): 100%; remaining at 1 h, 5 µM (UGT [17]): 51%
CCn1cc(C(=O)O)c(=O)c2cc(F)c(N3CCNCC3)cc21 [NORFLOXACIN] |  |  |  |  | > 0.5 |  |  | > 0.25 |  |  |  |  |  |  |  |  |  |  | 
O=C(O)Cc1ccccc1Nc1c(Cl)cccc1Cl [DICLOFENAC] | 22 |  |  |  |  |  | 45 |  |  | 23 |  |  |  | 16 |  |  | 13 | 5 | 
C[C@H]1c2cccc(O)c2C(=O)C2=C(O)[C@]3(O)C(=O)C(C(N)=O)=C(O)[C@@H](N(C)C)[C@@H]3[C@@H](O)[C@@H]21 [DOXYCYCLINE] |  |  |  |  |  |  |  |  |  |  |  | < 0.25 |  |  |  | > 0.25 |  |  | 
COc1c(N2C[C@@H]3CCCN[C@@H]3C2)c(F)cc2c(=O)c(C(=O)O)cn(C3CC3)c12 [MOXIFLOXACIN] |  |  |  |  |  |  |  |  | 0.14 |  |  |  |  |  | 0.19 |  |  |  | 
CC/C(=C(\c1ccccc1)c1ccc(OCCN(C)C)cc1)c1ccccc1 [TAMOXIFEN] |  |  |  | 11.1 |  |  |  |  |  |  |  |  |  |  |  |  |  |  | 
NNC(=O)c1ccncc1 [ISONIAZID] |  | 0.11 | 0.31 (≈ 0.0425 µg/mL) |  |  | < 0.25 |  |  |  |  |  |  |  |  |  |  |  |  | 
O=C(O)c1cn(C2CC2)c2cc(N3CCNCC3)c(F)cc2c1=O [CIPROFLOXACIN] |  |  |  |  |  |  |  |  |  |  |  |  | < 0.25 |  |  |  |  |  | 
